# From ChEMBL document CHEMBL4196166 (J Med Chem, 2018)
# Active and inactive are the calls of the source. The rule behind the calls is not given here.
# Experiments:
# [1] = molecular target: T1, Urokinase-type plasminogen activator (Homo sapiens, UniProt P00749); assay: Inhibition of human kidney uPA using Z-Gly-Gly-Arg-AMC as substrate measured over 15 mins by fluorescence assay
# [2] = molecular target: T1, Urokinase-type plasminogen activator; assay: Inhibition of human kidney uPA using chromogenic H-D-Ile-L-Pro-L-Arg-p-nitoraniline as substrate by fluorescence assay
# Method in brief: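 Enzyme was uPA from human kidney cells at 10 nM final. […] Absorbance change at 405 nm gave initial rates. IC50 from a sigmoidal fit of % residual activity vs log concentration.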
# [3] = molecular target: Tissue-type plasminogen activator (Homo sapiens, UniProt P00750); assay: Inhibition of tPA (unknown origin) using chromogenic H-D-Ile-L-Pro-L-Arg-p-nitoraniline as substrate by […]
# Plasminogen = Plasminogen (Homo sapiens, UniProt P00747); assay: Inhibition of plasmin (unknown origin) using chromogenic H-D-Ile-L-Pro-L-Arg-p-nitoraniline as substrate by […]
# Prothrombin = Prothrombin (Homo sapiens, UniProt P00734); assay: Inhibition of thrombin (unknown origin) using chromogenic H-D-Ile-L-Pro-L-Arg-p-nitoraniline as substrate by […]
# Plasma kallikrein = Plasma kallikrein (Homo sapiens, UniProt P03952); assay: Inhibition of human plasma kallikrein using chromogenic L-pyroGlu-L-Pro-L-Arg-p-nitroaniline as substrate by fluorescence assay
# Coagulation factor XI = Coagulation factor XI (Homo sapiens, UniProt P03951); assay: Inhibition of factor 11a (unknown origin) using chromogenic L-pyroGlu-L-Pro-L-Arg-p-nitroaniline as substrate by […]
# Coagulation factor X = Coagulation factor X (Homo sapiens, UniProt P00742); assay: Inhibition of factor 10a (unknown origin) using chromogenic H-D-Ile-L-Pro-L-Arg-p-nitoraniline as substrate by fluorescence assay
# [4] = molecular target: Vitamin K-dependent protein C (Homo sapiens, UniProt P04070); assay: Inhibition of activated protein C (unknown origin) using chromogenic L-pyroGlu-L-Pro-L-Arg-p-nitroaniline as substrate by fluorescence assay
# MDA-MB-231 = assay: Cytotoxicity against human MDA-MB-231 cells assessed as reduction in cell viability after 48 hrs by CellTiter 96 Aqueous One solution cell proliferation assay; type: functional, cell-based; details: MDA-MB-231, 48 h
# Method in brief: (§1)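 Cells grown in DMEM high glucose with 10% heat-inactivated FCS, seeded at 5000/well and left 18 h. Compounds added at 1 nM–100 µM final (0.2% vehicle), n = 4 wells per concentration, with colour blanks. After 48 h, MTS reagent added for 2 h and A490 read. IC50 from a variable-slope sigmoidal fit.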
# HepG2 = assay: Cytotoxicity against human HepG2 cells assessed as reduction in cell viability after 48 hrs by CellTiter 96 Aqueous One solution cell proliferation assay; type: functional, cell-based; details: HepG2, 48 h; method in brief: as §1
# HEK293 = assay: Cytotoxicity against HEK293 cells assessed as reduction in cell viability after 48 hrs by CellTiter 96 Aqueous One solution cell proliferation assay; type: cell-based; details: Homo sapiens, HEK293, 48 h; method in brief: as §1
# HT-1080 = assay: Cytotoxicity against human HT1080 cells assessed as reduction in cell viability after 48 hrs by CellTiter 96 Aqueous One solution cell proliferation assay; type: functional, cell-based; details: HT-1080, 48 h; method in brief: as §1
# Trypsin = Trypsin (Homo sapiens, UniProt P07477+P07478+P35030); assay: Inhibition of trypsin (unknown origin) at 10 nM to 33.3 uM after 30 mins by gel-based ABPP assay; type: protein assay
# [5] = molecular target: T2, Epithelial sodium channel subunit alpha (Homo sapiens, UniProt P37088); assay: Inhibition of S-3969-stimulated recombinant human ENaC alpha subunit expressed in HEK293 cells at 10 uM preincubated for 5 mins followed by S-3969 stimulation by FLIPR assay; type: cell-based; details: hek293, 10 µM
# T2 sequence (P37088 whole entry): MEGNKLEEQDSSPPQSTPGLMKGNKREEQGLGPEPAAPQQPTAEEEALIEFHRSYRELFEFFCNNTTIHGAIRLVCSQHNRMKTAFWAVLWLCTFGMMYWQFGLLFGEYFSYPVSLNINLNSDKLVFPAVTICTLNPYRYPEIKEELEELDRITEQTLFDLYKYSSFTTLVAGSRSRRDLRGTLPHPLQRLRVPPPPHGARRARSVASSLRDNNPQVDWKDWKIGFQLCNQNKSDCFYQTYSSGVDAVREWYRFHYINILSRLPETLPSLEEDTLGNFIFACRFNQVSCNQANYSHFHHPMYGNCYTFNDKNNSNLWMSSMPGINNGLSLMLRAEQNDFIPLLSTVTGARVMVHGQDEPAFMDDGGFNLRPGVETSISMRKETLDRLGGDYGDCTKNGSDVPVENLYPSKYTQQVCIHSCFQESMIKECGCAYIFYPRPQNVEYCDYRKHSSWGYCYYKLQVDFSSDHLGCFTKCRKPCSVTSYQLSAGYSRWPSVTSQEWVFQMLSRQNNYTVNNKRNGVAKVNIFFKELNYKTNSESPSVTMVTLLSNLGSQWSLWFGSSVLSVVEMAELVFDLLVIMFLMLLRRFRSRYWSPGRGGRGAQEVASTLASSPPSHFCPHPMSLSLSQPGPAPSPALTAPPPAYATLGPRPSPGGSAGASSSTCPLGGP
# Method in brief: (§2)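 HEK-293 cells transfected with human ENaC α, β and γ cDNA together, plated at 20 000 cells/well, incubated overnight at 37 °C. Loaded with membrane-potential red dye for 30 min at 37 °C. Compound preincubated 5 min in HEPES-buffered salt solution (pH 7.4, 0.3% DMSO), then stimulated with 1 µM S-3969, read on FLIPR. Signal normalized to agonist alone (100%) and agonist plus 30 µM benzamil (0%). n = 4 wells.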
# [6] = molecular target: T3, Epithelial sodium channel subunit beta (Homo sapiens, UniProt P51168); assay: Inhibition of S-3969-stimulated recombinant human ENaC beta subunit expressed in HEK293 cells at 10 uM preincubated for 5 mins followed by S-3969 stimulation by FLIPR assay; type: cell-based; details: hek293, 10 µM; method in brief: as §2
# T3 sequence (P51168 whole entry): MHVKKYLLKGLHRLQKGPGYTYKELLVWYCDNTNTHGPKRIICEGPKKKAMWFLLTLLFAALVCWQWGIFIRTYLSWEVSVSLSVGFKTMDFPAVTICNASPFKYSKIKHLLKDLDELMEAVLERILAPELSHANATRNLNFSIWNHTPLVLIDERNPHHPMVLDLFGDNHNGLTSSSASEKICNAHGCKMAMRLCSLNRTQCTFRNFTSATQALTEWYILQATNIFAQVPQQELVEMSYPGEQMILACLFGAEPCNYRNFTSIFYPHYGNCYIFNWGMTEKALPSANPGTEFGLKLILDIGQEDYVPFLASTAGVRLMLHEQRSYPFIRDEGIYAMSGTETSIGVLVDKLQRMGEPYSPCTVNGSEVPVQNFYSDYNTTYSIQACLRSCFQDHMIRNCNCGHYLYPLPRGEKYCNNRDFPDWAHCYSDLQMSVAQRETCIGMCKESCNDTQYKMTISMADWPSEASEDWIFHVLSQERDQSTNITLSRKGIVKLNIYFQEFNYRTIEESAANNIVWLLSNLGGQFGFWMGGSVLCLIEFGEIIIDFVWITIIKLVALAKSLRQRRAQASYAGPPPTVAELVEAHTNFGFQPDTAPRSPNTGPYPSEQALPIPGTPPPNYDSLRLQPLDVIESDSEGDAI
# [7] = molecular target: T4, Epithelial sodium channel subunit gamma (Homo sapiens, UniProt P51170); assay: Inhibition of S-3969-stimulated recombinant human ENaC gamma subunit expressed in HEK293 cells at 10 uM preincubated for 5 mins followed by S-3969 stimulation by FLIPR assay; type: cell-based; details: hek293, 10 µM; method in brief: as §2
# T4 sequence (P51170 whole entry): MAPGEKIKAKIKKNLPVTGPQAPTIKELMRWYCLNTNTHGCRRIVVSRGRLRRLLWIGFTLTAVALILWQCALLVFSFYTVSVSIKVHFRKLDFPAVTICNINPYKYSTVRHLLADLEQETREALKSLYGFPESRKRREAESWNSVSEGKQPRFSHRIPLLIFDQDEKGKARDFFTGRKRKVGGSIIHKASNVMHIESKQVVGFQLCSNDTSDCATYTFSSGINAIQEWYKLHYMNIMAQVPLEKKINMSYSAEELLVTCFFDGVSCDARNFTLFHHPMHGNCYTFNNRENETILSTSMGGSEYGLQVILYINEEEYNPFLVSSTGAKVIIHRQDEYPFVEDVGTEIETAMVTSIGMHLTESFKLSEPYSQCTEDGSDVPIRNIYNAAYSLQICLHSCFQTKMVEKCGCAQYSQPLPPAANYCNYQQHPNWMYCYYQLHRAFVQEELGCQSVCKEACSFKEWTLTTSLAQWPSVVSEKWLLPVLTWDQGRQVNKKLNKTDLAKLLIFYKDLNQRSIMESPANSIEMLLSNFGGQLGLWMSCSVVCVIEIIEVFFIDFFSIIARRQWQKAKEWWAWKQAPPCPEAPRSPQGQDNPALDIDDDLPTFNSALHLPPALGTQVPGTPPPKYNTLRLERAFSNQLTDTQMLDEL
# [8] = molecular target: T1, Urokinase-type plasminogen activator; assay: Inhibition of human kidney uPA after 30 mins by gel-based ABPP assay
# Chain of Coagulation factor XI (P03951 19-387 limits assumed): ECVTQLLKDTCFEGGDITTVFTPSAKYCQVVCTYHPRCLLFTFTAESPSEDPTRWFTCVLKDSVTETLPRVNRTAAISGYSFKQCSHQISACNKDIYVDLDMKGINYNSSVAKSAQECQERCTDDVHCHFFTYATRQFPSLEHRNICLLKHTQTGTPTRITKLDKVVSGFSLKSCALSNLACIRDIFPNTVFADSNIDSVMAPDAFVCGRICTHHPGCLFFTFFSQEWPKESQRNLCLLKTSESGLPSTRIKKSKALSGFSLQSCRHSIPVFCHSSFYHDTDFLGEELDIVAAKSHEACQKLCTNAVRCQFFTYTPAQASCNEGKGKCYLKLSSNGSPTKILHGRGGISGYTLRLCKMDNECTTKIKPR
# Chain of Coagulation factor XI (P03951 388-625 limits assumed): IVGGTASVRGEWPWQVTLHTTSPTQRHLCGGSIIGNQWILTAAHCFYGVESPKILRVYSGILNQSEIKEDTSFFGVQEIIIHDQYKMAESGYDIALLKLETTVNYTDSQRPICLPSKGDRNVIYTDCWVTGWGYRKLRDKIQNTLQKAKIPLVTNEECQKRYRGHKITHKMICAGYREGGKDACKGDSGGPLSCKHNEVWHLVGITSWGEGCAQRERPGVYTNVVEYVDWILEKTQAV
# Chain of Plasma kallikrein (P03952 20-390 limits assumed): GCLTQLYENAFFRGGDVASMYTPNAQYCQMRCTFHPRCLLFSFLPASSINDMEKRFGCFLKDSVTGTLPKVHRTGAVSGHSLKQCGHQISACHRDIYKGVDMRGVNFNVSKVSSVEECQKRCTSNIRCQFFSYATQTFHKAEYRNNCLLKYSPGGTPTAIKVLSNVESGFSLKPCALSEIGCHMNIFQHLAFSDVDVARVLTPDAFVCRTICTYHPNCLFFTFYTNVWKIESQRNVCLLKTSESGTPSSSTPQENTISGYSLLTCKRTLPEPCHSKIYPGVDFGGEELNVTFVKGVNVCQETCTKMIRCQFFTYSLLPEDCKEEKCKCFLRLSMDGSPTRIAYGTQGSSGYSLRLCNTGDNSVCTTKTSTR
# Chain of Plasma kallikrein (P03952 391-638 limits assumed): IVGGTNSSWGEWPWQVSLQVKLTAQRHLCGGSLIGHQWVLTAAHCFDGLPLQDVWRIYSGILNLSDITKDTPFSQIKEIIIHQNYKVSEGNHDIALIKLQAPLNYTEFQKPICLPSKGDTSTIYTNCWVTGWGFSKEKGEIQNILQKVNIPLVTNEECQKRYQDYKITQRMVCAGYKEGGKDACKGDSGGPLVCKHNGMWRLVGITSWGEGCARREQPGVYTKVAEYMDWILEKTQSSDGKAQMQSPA
# Chain of Tissue-type plasminogen activator (P00750 whole entry): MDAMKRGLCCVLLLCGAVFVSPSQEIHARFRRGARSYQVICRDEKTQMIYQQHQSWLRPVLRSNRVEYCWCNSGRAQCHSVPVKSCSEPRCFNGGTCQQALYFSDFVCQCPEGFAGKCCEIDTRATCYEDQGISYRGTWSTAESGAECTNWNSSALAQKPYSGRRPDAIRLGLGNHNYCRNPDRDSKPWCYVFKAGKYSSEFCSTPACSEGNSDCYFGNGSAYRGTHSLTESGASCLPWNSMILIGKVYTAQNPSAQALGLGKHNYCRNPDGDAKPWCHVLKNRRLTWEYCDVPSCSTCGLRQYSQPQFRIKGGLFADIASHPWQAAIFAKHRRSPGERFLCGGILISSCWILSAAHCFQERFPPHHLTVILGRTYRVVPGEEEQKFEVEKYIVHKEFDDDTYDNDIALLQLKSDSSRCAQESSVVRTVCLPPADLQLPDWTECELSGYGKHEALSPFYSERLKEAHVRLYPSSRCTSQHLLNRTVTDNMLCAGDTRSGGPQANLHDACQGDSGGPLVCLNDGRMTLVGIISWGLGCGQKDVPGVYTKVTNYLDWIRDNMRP
# Chain of Vitamin K-dependent protein C (P04070 43-197 limits assumed): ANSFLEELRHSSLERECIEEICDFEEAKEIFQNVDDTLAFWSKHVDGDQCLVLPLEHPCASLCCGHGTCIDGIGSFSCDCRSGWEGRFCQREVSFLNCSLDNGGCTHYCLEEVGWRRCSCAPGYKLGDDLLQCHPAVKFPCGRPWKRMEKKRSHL
# Chain of Vitamin K-dependent protein C (P04070 212-461 limits assumed): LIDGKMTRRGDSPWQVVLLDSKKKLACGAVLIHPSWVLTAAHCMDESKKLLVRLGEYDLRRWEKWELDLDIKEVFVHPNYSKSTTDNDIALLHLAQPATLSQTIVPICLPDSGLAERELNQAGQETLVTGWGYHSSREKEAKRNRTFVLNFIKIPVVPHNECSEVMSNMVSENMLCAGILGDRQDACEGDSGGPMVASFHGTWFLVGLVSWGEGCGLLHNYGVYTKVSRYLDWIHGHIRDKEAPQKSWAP
# Chain of Coagulation factor X (P00742 41-179 limits assumed): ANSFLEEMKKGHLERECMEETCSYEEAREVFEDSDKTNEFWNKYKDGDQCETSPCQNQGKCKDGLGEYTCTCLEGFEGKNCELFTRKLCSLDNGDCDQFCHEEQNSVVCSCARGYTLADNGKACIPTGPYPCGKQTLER
# Chain of Coagulation factor X (P00742 235-488 limits assumed): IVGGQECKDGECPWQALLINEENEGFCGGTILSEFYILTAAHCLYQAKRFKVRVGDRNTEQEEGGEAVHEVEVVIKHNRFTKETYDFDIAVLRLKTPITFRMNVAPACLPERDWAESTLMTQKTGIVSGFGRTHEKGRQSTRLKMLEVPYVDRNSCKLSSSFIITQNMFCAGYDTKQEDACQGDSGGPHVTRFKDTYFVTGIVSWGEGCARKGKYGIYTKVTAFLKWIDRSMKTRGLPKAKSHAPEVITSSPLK
# Chain of Plasminogen (P00747 97-580 limits assumed): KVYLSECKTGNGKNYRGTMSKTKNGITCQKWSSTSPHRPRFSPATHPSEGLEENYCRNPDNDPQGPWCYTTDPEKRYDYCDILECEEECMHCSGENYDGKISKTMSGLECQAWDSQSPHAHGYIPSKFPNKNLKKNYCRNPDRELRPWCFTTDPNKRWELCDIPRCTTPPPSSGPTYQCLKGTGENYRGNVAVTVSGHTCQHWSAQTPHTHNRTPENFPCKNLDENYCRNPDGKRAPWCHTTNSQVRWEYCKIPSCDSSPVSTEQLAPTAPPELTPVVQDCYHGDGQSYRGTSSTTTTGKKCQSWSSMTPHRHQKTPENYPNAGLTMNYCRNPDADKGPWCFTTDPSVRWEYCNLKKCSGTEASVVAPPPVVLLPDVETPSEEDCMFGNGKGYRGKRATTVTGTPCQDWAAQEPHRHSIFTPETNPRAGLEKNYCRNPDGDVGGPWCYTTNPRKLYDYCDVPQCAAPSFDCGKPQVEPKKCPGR
# Chain of Plasminogen (P00747 581-810 limits assumed): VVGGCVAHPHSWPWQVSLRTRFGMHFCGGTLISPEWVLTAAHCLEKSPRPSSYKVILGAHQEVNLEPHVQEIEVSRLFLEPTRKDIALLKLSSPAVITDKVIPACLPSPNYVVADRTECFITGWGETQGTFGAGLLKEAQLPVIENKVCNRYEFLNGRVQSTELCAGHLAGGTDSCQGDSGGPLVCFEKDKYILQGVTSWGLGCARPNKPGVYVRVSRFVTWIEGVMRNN
structure (smiles),measurement,setting,value
N=C(N)NC(=O)c1nc(-c2cccnc2F)c(N2CCCCCC2)nc1N,Ki,[1],1780 nM
N=C(N)NC(=O)c1nc(-c2cc3c(F)cccc3o2)c(N2CCCCCC2)nc1N,Ki,[1],88 nM
same,IC50,[2],430 nM
same,IC50,[3],> 20000 nM
same,IC50,Plasminogen,> 20000 nM
same,IC50,Prothrombin,> 20000 nM
same,IC50,Plasma kallikrein,16700 nM
same,IC50,Coagulation factor XI,23300 nM
same,IC50,Coagulation factor X,> 50000 nM
same,IC50,[4],> 50000 nM
same,IC50,MDA-MB-231,3200 nM
same,IC50,HepG2,68400 nM
same,IC50,HEK293,12000 nM
same,IC50,HT-1080,2100 nM
COc1ncc(-c2nc(C(=O)NC(=N)N)c(N)nc2N2CCCCCC2)c(OC)n1,Ki,[1],42 nM
N=C(N)NC(=O)c1nc(-c2cncnc2)c(N2CCCCCC2)nc1N,Ki,[1],108 nM
same,inhibition,Trypsin,Active
same,IC50,MDA-MB-231,> 100000 nM
same,IC50,HepG2,> 100000 nM
same,IC50,HEK293,> 100000 nM
same,IC50,HT-1080,37100 nM
same,inhibition (INH),[5],Not Active
same,inhibition (INH),[6],Not Active
same,inhibition (INH),[7],Not Active
same,inhibition,[8],Active
CC(C)Nc1ncc(-c2nc(C(=O)NC(=N)N)c(N)nc2N2CCCCCC2)cn1,Ki,[1],42 nM
N=C(N)NC(=O)c1nc(-c2cnn(CCN3CCOCC3)c2)c(N2CCCCCC2)nc1N,Ki,[1],658 nM
COc1ccc(-c2nc(C(=O)NC(=N)N)c(N)nc2N2CCCCCC2)c(OC)n1,Ki,[1],884 nM
N=C(N)NC(=O)c1nc(-c2cnc(NCCO)nc2)c(N2CCCCCC2)nc1N,Ki,[1],41 nM
N=C(N)NC(=O)c1nc(-c2ccc3c(c2)OCO3)c(N2CCCCCC2)nc1N,Ki,[1],934 nM
Cn1cc(-c2nc(C(=O)NC(=N)N)c(N)nc2N2CCCCCC2)cn1,Ki,[1],508 nM
COc1cc(OC)cc(-c2nc(C(=O)NC(=N)N)c(N)nc2N2CCCCCC2)c1,Ki,[1],1320 nM
N=C(N)NC(=O)c1nc(Nc2ncccn2)c(N2CCCCCC2)nc1N,Ki,[1],228 nM
N=C(N)NC(=O)c1nc(-c2cnc(N)nc2)c(N2CCCCCC2)nc1N,Ki,[1],21 nM
N=C(N)NC(=O)c1nc(-c2ccco2)c(N2CCCCCC2)nc1N,Ki,[1],156 nM
N=C(N)NC(=O)c1nc(-c2ccsc2)c(N2CCCCCC2)nc1N,Ki,[1],1030 nM
CSc1ccc(-c2nc(C(=O)NC(=N)N)c(N)nc2N2CCCCCC2)cc1,Ki,[1],16400 nM
CNc1ncc(-c2nc(C(=O)NC(=N)N)c(N)nc2N2CCCCCC2)cn1,Ki,[1],43 nM
N=C(N)NC(=O)c1nc(-c2ccoc2)c(N2CCCCCC2)nc1N,Ki,[1],166 nM
N=C(N)NC(=O)c1nc(-c2cncc3ccccc23)c(N2CCCCCC2)nc1N,Ki,[1],3540 nM
COc1cc(-c2nc(C(=O)NC(=N)N)c(N)nc2N2CCCCCC2)c(OC)nn1,Ki,[1],315 nM
N=C(N)NC(=O)c1nc(-c2cc3ccccc3s2)c(N2CCCCCC2)nc1N,Ki,[1],3310 nM
N=C(N)NC(=O)c1nc(-c2cccs2)c(N2CCCCCC2)nc1N,Ki,[1],2420 nM
N=C(N)NC(=O)c1nc(-c2ccc(C(F)(F)F)cc2)c(N2CCCCCC2)nc1N,Ki,[1],4260 nM
same,inhibition (INH),[5],Not Active
same,inhibition (INH),[6],Not Active
same,inhibition (INH),[7],Not Active
N=C(N)NC(=O)c1nc(-c2cc3ccccc3[nH]2)c(N2CCCCCC2)nc1N,Ki,[1],5670 nM
same,inhibition (INH),[5],Not Active
same,inhibition (INH),[6],Not Active
same,inhibition (INH),[7],Not Active
N=C(N)NC(=O)c1nc(-c2ccccc2)c(N2CCCCCC2)nc1N,Ki,[1],5020 nM
COc1ccc(-c2nc(C(=O)NC(=N)N)c(N)nc2N2CCCCCC2)c(OC)c1,Ki,[1],2200 nM
